Among the data in ChEMBL document CHEMBL1135983, “Cyclohexylmethylpiperidinyltriphenylpropioamide: a selective muscarinic M(3) antagonist discriminating against the other receptor subtypes” (J Med Chem, 2002) are Ki, Selectivity and ED50 values, retold here.

The term Ki denotes a measure of affinity in units of concentration, obtained from inhibition or displacement. The low end stands for a stronger hold on the target, the high end for a looser hold on the target. For orientation: ED50 means the midpoint of the dose-response relation. Read a high ED50 as weaker potency.

The target in experiment [1] is T1, Muscarinic acetylcholine receptor M1 (Homo sapiens, UniProt P11229).
T1 sequence (P11229 whole entry): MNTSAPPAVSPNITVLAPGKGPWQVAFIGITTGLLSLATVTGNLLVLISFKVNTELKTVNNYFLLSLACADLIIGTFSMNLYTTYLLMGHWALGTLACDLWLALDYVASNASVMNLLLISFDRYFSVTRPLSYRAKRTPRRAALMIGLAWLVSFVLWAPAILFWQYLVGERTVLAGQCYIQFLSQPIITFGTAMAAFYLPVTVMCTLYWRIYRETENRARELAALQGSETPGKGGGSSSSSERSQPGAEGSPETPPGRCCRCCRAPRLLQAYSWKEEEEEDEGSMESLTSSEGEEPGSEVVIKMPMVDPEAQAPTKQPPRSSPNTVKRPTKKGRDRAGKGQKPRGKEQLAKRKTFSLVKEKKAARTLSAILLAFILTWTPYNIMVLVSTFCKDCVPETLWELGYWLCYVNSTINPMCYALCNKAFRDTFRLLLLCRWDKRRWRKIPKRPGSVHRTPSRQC
Put plainly: biochemical. It counts as cell-based, CHO.

In experiment [2] the target is T2, Muscarinic acetylcholine receptor M5 (Homo sapiens, UniProt P08912).
T2 sequence (P08912 whole entry): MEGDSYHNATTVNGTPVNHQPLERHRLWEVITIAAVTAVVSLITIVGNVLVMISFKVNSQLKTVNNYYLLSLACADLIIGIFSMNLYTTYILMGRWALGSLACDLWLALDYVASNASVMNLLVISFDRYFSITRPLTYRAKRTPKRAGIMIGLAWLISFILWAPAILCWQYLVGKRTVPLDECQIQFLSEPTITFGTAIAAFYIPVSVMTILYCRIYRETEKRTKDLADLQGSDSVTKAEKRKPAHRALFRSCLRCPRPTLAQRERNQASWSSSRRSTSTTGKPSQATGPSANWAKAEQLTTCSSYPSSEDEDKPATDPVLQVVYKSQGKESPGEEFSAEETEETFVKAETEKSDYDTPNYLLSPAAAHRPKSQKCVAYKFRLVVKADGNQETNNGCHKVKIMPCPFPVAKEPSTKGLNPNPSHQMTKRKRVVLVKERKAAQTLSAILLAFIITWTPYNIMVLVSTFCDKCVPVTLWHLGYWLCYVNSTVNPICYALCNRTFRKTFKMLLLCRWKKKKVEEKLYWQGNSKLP
Put plainly: Binding affinity (Ki) against binding of [3H]NMS using membranes from CHO cells expressing cloned human Muscarinic acetylcholine receptor M5. It counts as cell membranes.

Experiment [3] has as its target Muscarinic acetylcholine receptor M3 (Homo sapiens, UniProt P20309). Put plainly: biochemical. The format is cell-based, CHO.
The species entered for experiment [4] is Homo sapiens. The experiment in a line: Selectivity ratio (m4/m3). The gist of the method:
(§1)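 Binding affinities (Ki) were measured at each of the five muscarinic receptor subtypes (m1–m5), with the m3 receptor being human and expressed in CHO cells. The ratio compares the m4 or m5 Ki with the m3 Ki. Values are the mean of two or more independent assays.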

Experiment [5] deals with T3, Muscarinic acetylcholine receptor M2 (Homo sapiens, UniProt P08172).
T3 sequence (P08172 whole entry): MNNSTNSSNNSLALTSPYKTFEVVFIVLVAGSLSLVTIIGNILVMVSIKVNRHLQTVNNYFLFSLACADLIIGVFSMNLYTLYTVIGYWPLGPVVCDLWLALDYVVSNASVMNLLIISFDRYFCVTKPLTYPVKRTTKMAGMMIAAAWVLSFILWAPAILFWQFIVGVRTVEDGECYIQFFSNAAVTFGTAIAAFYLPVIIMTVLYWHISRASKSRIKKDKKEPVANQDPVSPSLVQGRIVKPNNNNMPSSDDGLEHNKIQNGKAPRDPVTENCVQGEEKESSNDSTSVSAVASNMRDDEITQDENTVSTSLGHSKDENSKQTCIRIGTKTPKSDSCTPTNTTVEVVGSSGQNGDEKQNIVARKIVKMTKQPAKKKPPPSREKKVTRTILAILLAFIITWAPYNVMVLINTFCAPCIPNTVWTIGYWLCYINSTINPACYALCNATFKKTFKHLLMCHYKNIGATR
Put plainly: Binding affinity (Ki) against binding of [3H]NMS to membranes from CHO cells expressing cloned human Muscarinic acetylcholine receptor M2. The format is cell membranes.

The target in experiment [6] is T4, Muscarinic acetylcholine receptor M4 (Homo sapiens, UniProt P08173).
T4 sequence (P08173 whole entry): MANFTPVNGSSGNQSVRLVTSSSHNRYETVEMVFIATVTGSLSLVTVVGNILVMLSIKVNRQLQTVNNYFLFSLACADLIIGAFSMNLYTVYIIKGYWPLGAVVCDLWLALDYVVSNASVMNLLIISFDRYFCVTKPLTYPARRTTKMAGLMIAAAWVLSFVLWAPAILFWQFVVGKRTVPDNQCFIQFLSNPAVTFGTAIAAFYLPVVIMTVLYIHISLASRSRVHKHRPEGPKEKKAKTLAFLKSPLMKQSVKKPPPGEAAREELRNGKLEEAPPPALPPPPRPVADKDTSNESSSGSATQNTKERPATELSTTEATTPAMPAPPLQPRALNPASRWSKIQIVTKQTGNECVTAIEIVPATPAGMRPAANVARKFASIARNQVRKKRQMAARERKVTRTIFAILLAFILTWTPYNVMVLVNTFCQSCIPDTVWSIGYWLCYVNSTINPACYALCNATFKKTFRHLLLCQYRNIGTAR
The experiment in a line: Binding affinity (Ki) against binding of [3H]NMS using membranes from CHO cells expressing cloned human Muscarinic acetylcholine receptor M4. The format is cell membranes.

The species entered for experiment [7] is Homo sapiens. Put plainly: Selectivity ratio (m5/m3). The gist of the method: as §1
The test system of experiment [8] is Rattus norvegicus. The experiment in a line: 50% in vivo effective dose that inhibits Ach-induced bradycardia (M2) in rat assay systems after intravenous administration was reported. It counts as functional.
For experiment [9], the system named is Rattus norvegicus. Put plainly: 50% in vivo effective dose that inhibits ACh-induced bronchoconstriction (M3) in rat assay systems after intravenous administration was reported. It counts as functional.
The test system of experiment [10] is Rattus norvegicus. Put plainly: 50% in vivo effective dose that inhibits ACh-induced pressor response (M1) in rat assay systems after intravenous administration was reported. It counts as functional.

Chain of Muscarinic acetylcholine receptor M3 (P20309 whole entry): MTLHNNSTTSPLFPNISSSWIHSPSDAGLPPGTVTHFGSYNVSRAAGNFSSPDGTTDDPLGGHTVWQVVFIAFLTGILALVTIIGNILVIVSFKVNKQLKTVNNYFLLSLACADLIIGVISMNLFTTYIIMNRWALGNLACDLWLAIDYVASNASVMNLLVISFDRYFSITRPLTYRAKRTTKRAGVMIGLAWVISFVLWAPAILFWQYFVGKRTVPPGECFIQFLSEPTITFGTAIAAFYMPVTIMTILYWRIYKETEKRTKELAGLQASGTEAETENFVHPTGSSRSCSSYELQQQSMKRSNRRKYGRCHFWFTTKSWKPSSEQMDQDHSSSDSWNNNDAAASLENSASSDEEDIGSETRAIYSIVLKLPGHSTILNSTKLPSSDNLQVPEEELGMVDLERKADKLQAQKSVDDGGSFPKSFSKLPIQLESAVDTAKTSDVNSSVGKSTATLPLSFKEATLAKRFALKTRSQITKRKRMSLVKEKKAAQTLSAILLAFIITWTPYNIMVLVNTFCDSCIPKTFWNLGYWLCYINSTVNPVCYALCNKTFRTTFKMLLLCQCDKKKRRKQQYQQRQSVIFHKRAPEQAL

On to `O=C(CCCNC(=O)CC(c1ccccc1)(c1ccccc1)c1ccccc1)NCCC(=O)NCC1CCCN(CC2CCCCC2)C1` (configuration not stated), for which the inhibitory constant (Ki) was found to be 77 nM in experiment [1]; 200 nM in experiment [2]; 2.1 nM in experiment [3]; 17 nM in experiment [5]; 60 nM in experiment [6]. Besides, the Selectivity in the experiment filed under Homo sapiens [4] stood at 29; in the experiment filed under Homo sapiens [7], 95.

Consider `O=C(CCCCCNC(=O)CC(c1ccccc1)(c1ccccc1)c1ccccc1)NC[C@H]1CCCN(CC2CCCCC2)C1`, for which the Ki in experiment [1] turned out to be 110 nM; in [2] it was 210 nM; in experiment [3] it was 1 nM; in experiment [5] it was 72 nM; in [6], 30 nM. Also, the Selectivity came out at 30 in the experiment listed under Homo sapiens [4] and 200 in the experiment filed under Homo sapiens [7].

Take `O=C(CCNC(=O)CNC(=O)CC(c1ccccc1)(c1ccccc1)c1ccccc1)NC[C@H]1CCCN(CC2CCCCC2)C1`: the Ki in experiment [1] was 120 nM; in [2], 37 nM; in [3], 0.31 nM; in [5], 30 nM; in experiment [6], 14 nM. Moreover, the figures for the ED50 with Rattus norvegicus [8], in the experiment on Rattus norvegicus [9] and with Rattus norvegicus [10] were 1.55 mg/kg, 0.015 mg/kg and greater than 3 mg/kg, respectively. Also, the Selectivity in the experiment listed under Homo sapiens [4] was 45; in the experiment filed under Homo sapiens [7] it was 120.

As for `CN1[C@@H]2CC[C@H]1C[C@@H](OC(=O)C(CO)c1ccccc1)C2` (some centres not stated) [ATROPINE], the ED50 in the experiment on Rattus norvegicus [8] was 0.0052 mg/kg; in the experiment with Rattus norvegicus [9] it was 0.0043 mg/kg; with Rattus norvegicus [10], 0.016 mg/kg.

As for `O=C(NC[C@H]1CCCN(CC2CCCCC2)C1)[C@H]1CCCN1C(=O)[C@@H]1CCCN1C(=O)CC(c1ccccc1)(c1ccccc1)c1ccccc1`, the Ki in experiment [1] amounted to 14 nM; in experiment [2], 150 nM; in experiment [3] it was 0.25 nM; in experiment [5], 0.82 nM; in experiment [6] it was 2.3 nM. The values for the Selectivity in the experiment filed under Homo sapiens [4] and in the experiment listed under Homo sapiens [7] were 9 and 580, respectively.

On to `O=C(CCCNC(=O)CNC(=O)CC(c1ccccc1)(c1ccccc1)c1ccccc1)NCC1CCCN(CC2CCCCC2)C1` (configuration not stated), for which the Ki in [1] amounted to 300 nM; in experiment [2] it was 1100 nM; in [3], 3.3 nM; in experiment [5] it was 270 nM; in [6], 74 nM. In addition, the values for the Selectivity in the experiment listed under Homo sapiens [4] and in the experiment filed under Homo sapiens [7] were 22 and 320, respectively.

Consider `O=C(CCNC(=O)[C@@H]1CCCN1C(=O)CC(c1ccccc1)(c1ccccc1)c1ccccc1)NC[C@H]1CCCN(CC2CCCCC2)C1`, for which the Ki amounted to 150 nM in experiment [1]; 58 nM in [2]; 0.27 nM in [3]; 12 nM in experiment [5]; 11 nM in experiment [6]. For the same molecule, the Selectivity is 42 in the experiment listed under Homo sapiens [4] and 210 in the experiment filed under Homo sapiens [7].

Turning to `O=C(CNC(=O)[C@@H]1CCCN1C(=O)CC(c1ccccc1)(c1ccccc1)c1ccccc1)NC[C@H]1CCCN(CC2CCCCC2)C1`, the Ki in experiment [1] came out at 150 nM; in experiment [2], 2000 nM; in experiment [3], 2.2 nM; in experiment [5], 13 nM; in experiment [6] it was 43 nM. Besides, the results for the Selectivity in the experiment filed under Homo sapiens [4] and in the experiment filed under Homo sapiens [7] were 19 and 890, respectively.

With `O=C(CCNC(=O)CC(c1ccccc1)(c1ccccc1)c1ccccc1)NCCC(=O)NC[C@H]1CCCN(CC2CCCCC2)C1`, the Ki in experiment [1] was found to be 36 nM; in [2], 30 nM; in experiment [3] it was 0.76 nM; in [5], 44 nM; in experiment [6], 31 nM. Besides, the Selectivity in the experiment filed under Homo sapiens [4] was determined as 41; in the experiment listed under Homo sapiens [7] it was 40.
